Calls of active or inactive are those of the source.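 Rule for the calls, unless noted: active = viability loss from added drug above about 55%, and viability with drug at most 40%, in both replicates (limit read from the data, passing the limit was not always enough); inconclusive = both conditions met in only one replicate; inactive = neither replicate meets both conditions.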
Experiments:
[1] = reducers of endogenous Her2 protein level, primary screen, SKBR3 breast tumor cells, AlphaScreen, ATP viability (AID 461;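 active = Her2 level under about 52% in both replicate screens, with viability over 70% of control, limit read from the data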;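 for Her2 level: lower value means less Her2 protein in the cells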;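 for viability: percent of carrier control wells set as 100% viability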); conditions: 18-24 h, measured here: SKBR3 viability, ATP luminescence, at 10 µM
[2] = target: Receptor tyrosine-protein kinase erbB-2 (Homo sapiens) (UniProt P04626); experiment: as above; conditions: 18-24 h, at 10 µM, stronger effect = lower value
[3] = SK-BR-3 cell growth inhibitors, pilot screen, 24 h, human (AID 572;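 active = viability at or below 10% of carrier control in both of two separate runs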;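 note: compound exposure lasted between 18 and 24 h rather than exactly 24 h; 100% = carrier-treated control wells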); conditions: SK-BR-3 viability, CellTiter-Glo luminescence, at 10 µM, stronger effect = lower value
[4] = HUVEC growth inhibition – cell-based, human, primary screen (AID 575;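 active = viability at or below 30% in both replicate assays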;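 note: 100% = median of untreated cell wells with 0.1% DMSO on each plate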); conditions: HUVEC proliferation, CellTiter-Glo luminescence, 72 h; at 10 µM; stronger effect = lower value
Procedure, shortened: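 Test system: primary human umbilical vein endothelial cells. Quantity: 1250 cells/well. Compound: single 10 µM dose, 0.1% DMSO, from 5x medium stock. Timing: 72 h treatment at 37 °C. Detection: ATP-based CellTiter-Glo luminescent read. Benchmarks: vehicle and MePR control wells. Format: 384-well plates coated with collagen.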

[5] = growth inhibitors of H69AR lung tumor, primary screen, human, duplicate replicates (AID 580;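 active = viability at or under a set limit in both replicates, limit being median viability minus 3 SD, cut at about 48% in these data, passing the limit was not always enough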;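 note: 100% = mean luminescence of untreated wells and 0% = no signal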); conditions: H69AR lung tumor cells viability, ATP luminescence, 72 h; at 10 µM; stronger effect = lower value
[6] = reversal of MRP1-mediated doxorubicin resistance, pilot screen, H69AR cells, doxorubicin co-treatment (AID 601); conditions: CellTiter-Glo, 72 h, at 10 µM; for differential viability (reversal): stronger effect = higher value
[7] = 384-well plate pilot, post-Golgi transport modulator project, inhibition of yeast transport mutant growth (AID 636; in the data active = inhibition above about 31%); conditions: absorbance 615 nm, about 18 h, stronger effect = higher value
[8] = growth suppression of yeast trafficking mutant, preliminary HTS, modulators of trafficking downstream of Golgi apparatus project, 1536-format plate, OD 615 nm (AID 637; in the data active = inhibition above about 30%); conditions: yeast transport mutant growth, absorbance 615 nm, 18 h; stronger effect = higher value
[9] = H69AR cells + 2 uM doxorubicin, measured here: viability with 2 uM doxorubicin, stronger effect = lower value
[10] = H69AR cells, compound alone cytotoxicity

Sequence of Receptor tyrosine-protein kinase erbB-2 (Homo sapiens) (P04626 whole entry, looked up): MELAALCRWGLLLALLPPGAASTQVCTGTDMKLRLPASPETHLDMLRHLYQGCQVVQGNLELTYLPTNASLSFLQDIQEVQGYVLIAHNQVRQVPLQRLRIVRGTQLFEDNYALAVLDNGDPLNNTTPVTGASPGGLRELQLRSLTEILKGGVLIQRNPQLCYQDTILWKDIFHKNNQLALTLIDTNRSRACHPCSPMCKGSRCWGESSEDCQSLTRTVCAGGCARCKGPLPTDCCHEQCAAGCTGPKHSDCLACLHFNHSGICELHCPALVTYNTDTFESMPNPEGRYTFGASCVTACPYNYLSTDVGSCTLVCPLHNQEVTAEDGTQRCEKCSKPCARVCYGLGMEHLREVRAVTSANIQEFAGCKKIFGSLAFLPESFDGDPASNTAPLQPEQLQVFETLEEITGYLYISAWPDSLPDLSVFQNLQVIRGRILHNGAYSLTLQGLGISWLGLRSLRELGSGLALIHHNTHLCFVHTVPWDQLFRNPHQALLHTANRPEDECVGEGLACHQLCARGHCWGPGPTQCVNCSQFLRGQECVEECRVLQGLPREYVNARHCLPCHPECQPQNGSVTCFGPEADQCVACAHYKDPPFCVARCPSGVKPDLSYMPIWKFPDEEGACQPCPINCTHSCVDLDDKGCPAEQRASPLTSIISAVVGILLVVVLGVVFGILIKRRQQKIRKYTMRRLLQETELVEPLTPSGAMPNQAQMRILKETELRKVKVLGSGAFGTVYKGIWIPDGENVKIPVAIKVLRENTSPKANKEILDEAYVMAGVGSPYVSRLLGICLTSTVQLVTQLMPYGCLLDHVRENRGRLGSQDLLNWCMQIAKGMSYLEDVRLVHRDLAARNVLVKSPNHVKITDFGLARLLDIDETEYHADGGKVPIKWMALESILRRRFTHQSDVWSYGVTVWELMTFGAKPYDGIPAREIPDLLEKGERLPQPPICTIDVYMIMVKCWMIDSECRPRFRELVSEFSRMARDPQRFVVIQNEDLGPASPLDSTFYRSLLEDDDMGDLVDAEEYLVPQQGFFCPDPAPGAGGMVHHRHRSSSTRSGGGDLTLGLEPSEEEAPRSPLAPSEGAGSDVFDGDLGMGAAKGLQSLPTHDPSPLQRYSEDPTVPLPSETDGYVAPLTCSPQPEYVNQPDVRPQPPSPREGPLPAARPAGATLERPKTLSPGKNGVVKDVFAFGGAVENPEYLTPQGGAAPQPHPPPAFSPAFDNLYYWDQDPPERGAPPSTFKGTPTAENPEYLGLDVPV

SMILES | viability [1] [%] | Her2 level [2] | viability [3] | viability [4] | viability [5] | differential viability (reversal) ([6]; H69AR cells + 2 uM doxorubicin) | viability [6, 9] [%] | viability [6, 10] [%] | inhibition [7] | inhibition [8]
CC1=C(C#N)C(c2ccoc2)C(C(=O)OCc2ccccc2)=C(N)S1 (stereo not given) | 100 | 88% (inactive) | 100% (inactive) | 99.5% (inactive) | 91.6% (inactive) | -0.82% (inactive) | 92.4 | 91.6 | -3.95% (inactive) | 0% (inactive)
CC(C)(C)n1ncc2c(=O)n(CC(=O)c3ccccc3)cnc21 | 95 | 84% (inactive) | 95% (inactive) | 80.2% (inactive) | 84.2% (inactive) | -2.76% (inactive) | 86.9 | 84.2 | -0.39% (inactive) | -3.23% (inactive)
COc1cccc(NC(=O)CN2CCN(c3ccccc3F)CC2)c1 | 90 | 88.5% (inactive) | 90% (inactive) | 107% (inactive) | 94.9% (inactive) | 1.8% (inactive) | 93.1 | 94.9 | -4.4% (inactive) | 35.6% (active)
C=CCn1cnc2c(NCc3ccccc3)ncnc21 | 85.5 | 94% (inactive) | 85.5% (inactive) | 96.9% (inactive) | 97.1% (inactive) | -3.4% (inactive) | 100 | 97.1 | 1.71% (inactive) | -7.9% (inactive)
CC(=O)c1ccc(-c2nc3ccccc3n2C)o1 | 104 | 81% (inactive) | 104% (inactive) | 96.7% (inactive) | 72.7% (inactive) | 3.04% (inactive) | 69.6 | 72.7 | -6.8% (inactive) | -1.9% (inactive)
COc1ccc(-c2cc(O)cc(O)c2)cc1 | 108 | 89.5% (inactive) | 108% (inactive) | 71.7% (inactive) | 87.6% (inactive) | 7.77% (inactive) | 79.9 | 87.6 | -8.24% (inactive) | 4.26% (inactive)
COc1ccc(N(CC(=O)NCCSC(C)(C)C)S(C)(=O)=O)c(OC)c1 | 91 | 97.5% (inactive) | 91% (inactive) | 106% (inactive) | 92.8% (inactive) | -8.27% (inactive) | 101 | 92.8 | 1.04% (inactive) | 2.62% (inactive)
CCC(=O)Nc1cc2nn(-c3ccccc3)nc2cc1Cl | 91 | 90.5% (inactive) | 91% (inactive) | 55% (inactive) | 68.2% (inactive) | -2.75% (inactive) | 70.9 | 68.2 | -7.57% (inactive) | 5.9% (inactive)
CCOc1cc(-c2nc(-c3ccccc3OC)no2)cc(OCC)c1OCC | 90 | 96.5% (inactive) | 90% (inactive) | 97.4% (inactive) | 92.5% (inactive) | -2.62% (inactive) | 95.1 | 92.5 | -2.13% (inactive) | 22% (inactive)
O=C1CS/C(=N\C(=O)N2c3ccccc3Sc3ccccc32)N1 | 102 | 98.5% (inactive) | 102% (inactive) | 94% (inactive) | 105% (inactive) | 14.4% (inactive) | 90.2 | 105 | -7.07% (inactive) | 1.29% (inactive)
Cc1cc(C)nc(N2CCCC(C(=O)Nc3ccc4c(c3)OCO4)C2)n1 (stereo not given) | 93 | 104% (inactive) | 93% (inactive) | 96.9% (inactive) | 98.5% (inactive) | 8.88% (inactive) | 89.6 | 98.5 | -5.54% (inactive) | -12.3% (inactive)
Cc1ccc(-n2c(=O)c3sccc3n(CC(=O)NCc3ccco3)c2=O)cc1 | 107 | 102% (inactive) | 107% (inactive) | 96.5% (inactive) | 99% (inactive) | 7.63% (inactive) | 91.4 | 99 | -5.53% (inactive) | -2.91% (inactive)
CCCCC(O)(C(NC=O)C(=O)OC)C(F)(F)F (stereo not given) | 95.5 | 85% (inactive) | 95.5% (inactive) | 108% (inactive) | 99.4% (inactive) | 3.77% (inactive) | 95.7 | 99.4 | -2.27% (inactive) | 7.58% (inactive)
C(=N\n1cnnc1)/c1cccnc1 | 87.5 | 107% (inactive) | 87.5% (inactive) | 105% (inactive) | 98.6% (inactive) | 9.86% (inactive) | 88.8 | 98.6 | 4.34% (inactive) | 0.36% (inactive)
Cc1nc2ccccc2c(=O)n1/N=C/c1ccncc1 | 95 | 99.5% (inactive) | 95% (inactive) | 105% (inactive) | 103% (inactive) | 12.4% (inactive) | 91.1 | 103 | -6.13% (inactive) | -1.94% (inactive)
O=C(Nc1ccccc1N1CCCCC1)c1ncoc1-c1ccc(F)cc1 | 115 | 109% (inactive) | 115% (inactive) | 78.1% (inactive) | 84.6% (inactive) | -1.2% (inactive) | 85.8 | 84.6 | -3.47% (inactive) | -2.86% (inactive)

SMILES | viability [1] [%] | Her2 level [2] | viability [3] | viability [4] | viability [5] | differential viability (reversal) ([6]; H69AR cells + 2 uM doxorubicin) | viability [6, 9] [%] | viability [6, 10] [%] | inhibition [7] | inhibition [8]
O=C(O)C1C2C=CC(O2)C1C(=O)NCc1ccc(Cl)cc1 (stereo not given) | 107 | 94.5% (inactive) | 107% (inactive) | 105% (inactive) | 104% (inactive) | 7.33% (inactive) | 96.6 | 104 | -5.87% (inactive) | 2.58% (inactive)
COC(=O)c1cc2oc(C)cc2n1CC(=O)Nc1ccc(C)c(C)c1 | 85.5 | 83% (inactive) | 85.5% (inactive) | 59.5% (inactive) | 83.8% (inactive) | -3.33% (inactive) | 87.1 | 83.8 | 0.51% (inactive) | -7% (inactive)
CN(C)CCCn1c(N)c(C#N)c2nc(C#N)c(C#N)nc21 | 179 | 47.5% (active) | 179% (inactive) | 66.9% (inactive) | 90.1% (inactive) | -3.03% (inactive) | 93.1 | 90.1 | -1.89% (inactive) | -1.75% (inactive)
Cc1ccc(OC(=O)CCc2c(C)nc3ncnn3c2C)cc1 | 102 | 96.5% (inactive) | 102% (inactive) | 95.9% (inactive) | 87.1% (inactive) | 5.46% (inactive) | 81.7 | 87.1 | 3.29% (inactive) | -9.09% (inactive)
CCN(CC)S(=O)(=O)c1ccc2c(c1)nc(SCC(=O)NC1CC1)n2-c1ccccc1OC | 92.5 | 86.5% (inactive) | 92.5% (inactive) | 67.8% (inactive) | 91.3% (inactive) | 14.2% (inactive) | 77.1 | 91.3 | -5.81% (inactive) | 3.65% (inactive)
CC(=O)N1CCN(C(C)=O)C1c1ccccc1 | 93.5 | 136% (inactive) | 93.5% (inactive) | 77.9% (inactive) | 91.4% (inactive) | 2.34% (inactive) | 89.1 | 91.4 | 3.46% (inactive) | -7% (inactive)
COC(=O)c1ccc(CSc2nc3c(cnn3-c3ccc(F)cc3)c(=O)[nH]2)o1 | 99 | 101% (inactive) | 99% (inactive) | 65.3% (inactive) | 92.5% (inactive) | -4.38% (inactive) | 96.9 | 92.5 | -2.19% (inactive) | -1.9% (inactive)
CCOc1ccc(C(=O)Nc2ccc(N3CCN(C)CC3)cc2)cc1Br | 114 | 93% (inactive) | 114% (inactive) | 2.57% (active) | 81.8% (inactive) | 10.2% (inactive) | 71.7 | 81.8 | -4.67% (inactive) | 12.1% (inactive)
CCC(=O)Nc1c(C#N)c2nc3ccccc3nc2n1-c1ccccc1C | 95 | 82.5% (inactive) | 95% (inactive) | 99.2% (inactive) | 87.5% (inactive) | -3.52% (inactive) | 91 | 87.5 | -5.2% (inactive) | 8.85% (inactive)
Cn1cnnc1SCC(=O)Nc1sc2c(c1C#N)CCCCC2 | 86 | 102% (inactive) | 86% (inactive) | 73.5% (inactive) | 95.2% (inactive) | 11.4% (inactive) | 83.9 | 95.2 | 10.1% (inactive) | 27.9% (inactive)
O=C(Nc1ccc(F)cc1)c1cccc2c1C(=O)N(Cc1ccccn1)C2 | 95.5 | 90% (inactive) | 95.5% (inactive) | 87.5% (inactive) | 96% (inactive) | 16.1% (inactive) | 79.9 | 96 | -0.92% (inactive) | -3.06% (inactive)
C=CCN(C(=O)CNS(=O)(=O)c1ccccc1)C(C(=O)NCCOC)c1ccncc1 (stereo not given) | 100 | 103% (inactive) | 100% (inactive) | 97.6% (inactive) | 102% (inactive) | 5.81% (inactive) | 96.3 | 102 | -4.27% (inactive) | -9.84% (inactive)
O=C(c1cnn2c(C(F)(F)F)cc(-c3ccco3)nc12)N1CCc2ccccc2C1 | 76 | 112% (inactive) | 76% (inactive) | 69.9% (inactive) | 89.6% (inactive) | 3.92% (inactive) | 85.7 | 89.6 | -1.33% (inactive) | -9.37% (inactive)
Cn1cc(CC(=O)Nc2cccc(C#N)c2)c2ccccc21 | 101 | 87.5% (inactive) | 101% (inactive) | 97.7% (inactive) | 104% (inactive) | 12.6% (inactive) | 91.7 | 104 | -4.61% (inactive) | -2.22% (inactive)
COc1ccc(CNC(=O)CN(C(=O)c2ccc(CN3CCOCC3)o2)C2CCCC2)cc1 | 124 | 84.5% (inactive) | 124% (inactive) | 89% (inactive) | 93.1% (inactive) | 7.3% (inactive) | 85.8 | 93.1 | -1.87% (inactive) | 0.98% (inactive)
